Test results published in ChEMBL document CHEMBL1649062, “Integration of lead optimization with crystallography for a membrane-bound ion channel target: discovery of a new class of AMPA receptor positive allosteric modulators” (J Med Chem, 2011).
Active and inactive are the calls of the source.

How the values were obtained:
[1] = Half life in Gottingen minipig at 0.5 mg/kg, iv; type: ADME, organism-based, Sus scrofa; design: dose 0.5 mg/kg, route intravenous; conditions: pig, in vivo
Method in brief: (§1)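 Male animals, n = 3 per species, given single iv and oral doses. Values are mean and range. Blood clearance is also expressed as % of liver blood flow, taken as (mL/min)/kg: rat 85, dog 31, minipig 30, cynomolgus monkey 44.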

[2] = Oral bioavailability in cynomolgus monkey at 1 mg/kg; type: ADME, organism-based, Macaca fascicularis; conditions: in vivo
Method in brief: (§2)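 Male animals, n = 3 per species, given single iv and oral doses: Sprague-Dawley rat 2.5 iv / 3 po mg/kg; beagle dog 0.25 / 0.5; Göttingen minipig 0.5 / 1; cynomolgus monkey 0.25 / 1. Blood sampled; Vss from iv; bioavailability and Vss as mean [range]; Tmax as median [range].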

[3] = Intrinsic clearance in cryopreserved rhesus monkey hepatocytes assessed per gram of tissue; type: ADME, Macaca mulatta, Liver, Hepatocyte
[4] = target: Voltage-gated inwardly rectifying potassium channel KCNH2 (Homo sapiens, UniProt Q12809); assay: Inhibition of human ERG at 10 uM
Sequence of Voltage-gated inwardly rectifying potassium channel KCNH2 (Q12809 whole entry): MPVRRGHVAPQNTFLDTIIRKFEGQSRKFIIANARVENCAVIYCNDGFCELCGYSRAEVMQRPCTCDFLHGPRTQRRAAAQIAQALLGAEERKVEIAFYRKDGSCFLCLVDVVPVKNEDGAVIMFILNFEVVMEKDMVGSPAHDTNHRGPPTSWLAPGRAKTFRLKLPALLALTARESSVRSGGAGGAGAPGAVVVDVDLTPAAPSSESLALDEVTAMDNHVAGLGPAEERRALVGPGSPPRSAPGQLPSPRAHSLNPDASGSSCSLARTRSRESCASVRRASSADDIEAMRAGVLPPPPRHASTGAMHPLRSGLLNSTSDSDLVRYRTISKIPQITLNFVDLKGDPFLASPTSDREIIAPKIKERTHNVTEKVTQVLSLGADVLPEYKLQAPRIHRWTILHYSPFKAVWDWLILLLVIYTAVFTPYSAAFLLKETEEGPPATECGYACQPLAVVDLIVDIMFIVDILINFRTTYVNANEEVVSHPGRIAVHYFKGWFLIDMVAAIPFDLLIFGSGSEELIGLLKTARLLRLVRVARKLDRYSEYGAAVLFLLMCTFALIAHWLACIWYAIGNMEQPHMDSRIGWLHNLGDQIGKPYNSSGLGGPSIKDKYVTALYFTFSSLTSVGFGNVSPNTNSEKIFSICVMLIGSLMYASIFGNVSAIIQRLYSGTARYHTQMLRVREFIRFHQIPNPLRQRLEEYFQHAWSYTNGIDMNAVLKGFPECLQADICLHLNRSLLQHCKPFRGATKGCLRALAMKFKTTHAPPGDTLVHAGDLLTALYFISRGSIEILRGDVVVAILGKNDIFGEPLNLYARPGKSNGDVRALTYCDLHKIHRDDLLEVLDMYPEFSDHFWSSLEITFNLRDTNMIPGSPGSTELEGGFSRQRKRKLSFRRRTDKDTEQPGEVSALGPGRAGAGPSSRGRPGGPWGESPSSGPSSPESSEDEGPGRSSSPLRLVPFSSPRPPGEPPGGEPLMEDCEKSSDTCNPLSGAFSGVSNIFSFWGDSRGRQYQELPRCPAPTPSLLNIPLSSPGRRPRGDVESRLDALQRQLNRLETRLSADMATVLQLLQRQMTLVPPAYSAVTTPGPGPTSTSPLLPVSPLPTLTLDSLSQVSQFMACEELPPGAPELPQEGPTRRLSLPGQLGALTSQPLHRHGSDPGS
Method in brief: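 hERG tail current recorded from stably transfected cells, compound at a nominal 10 μM (stated as 3.6 μg/mL).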

[5] = target: Glutamate receptor 2 (Rattus norvegicus) (UniProt P19491); assay: Allosteric modulation of GluA2 receptor flip isoform in rat hippocampal neuron at 10 nM by whole cell patch-clamp electrophysiology; conditions: Hippocampus
Sequence of Glutamate receptor 2 (Rattus norvegicus) (P19491 whole entry, canonical isoform): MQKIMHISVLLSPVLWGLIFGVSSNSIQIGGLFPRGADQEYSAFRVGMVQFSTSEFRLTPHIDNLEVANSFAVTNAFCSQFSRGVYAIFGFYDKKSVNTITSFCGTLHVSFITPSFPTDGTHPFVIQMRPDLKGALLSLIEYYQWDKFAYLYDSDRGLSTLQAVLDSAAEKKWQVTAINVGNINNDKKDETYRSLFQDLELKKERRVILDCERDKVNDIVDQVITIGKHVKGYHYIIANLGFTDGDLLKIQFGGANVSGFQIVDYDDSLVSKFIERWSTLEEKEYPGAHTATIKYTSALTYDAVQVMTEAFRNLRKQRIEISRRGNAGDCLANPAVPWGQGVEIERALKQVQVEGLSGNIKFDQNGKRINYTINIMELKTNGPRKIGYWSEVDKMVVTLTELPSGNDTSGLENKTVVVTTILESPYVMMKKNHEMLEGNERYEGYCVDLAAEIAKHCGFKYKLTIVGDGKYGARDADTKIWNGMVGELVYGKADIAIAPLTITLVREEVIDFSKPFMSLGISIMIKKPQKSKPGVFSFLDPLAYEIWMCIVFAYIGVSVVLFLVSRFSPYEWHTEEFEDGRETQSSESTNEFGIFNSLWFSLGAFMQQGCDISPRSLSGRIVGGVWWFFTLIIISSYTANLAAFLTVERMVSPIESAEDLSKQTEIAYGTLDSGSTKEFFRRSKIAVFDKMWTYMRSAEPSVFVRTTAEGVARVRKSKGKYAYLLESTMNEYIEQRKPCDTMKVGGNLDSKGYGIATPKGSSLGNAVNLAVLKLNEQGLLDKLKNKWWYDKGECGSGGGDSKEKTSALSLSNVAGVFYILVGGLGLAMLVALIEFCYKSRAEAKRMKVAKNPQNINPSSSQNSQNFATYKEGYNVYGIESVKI
Method in brief: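 Rat cultured hippocampal neurons; 30 μM AMPA applied for 2 s, with compound co-applied at 10 nM or 10 μM. Read-out is the increase in charge transfer, taken as the area under the current curve.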

in vivo = conditions: Sprague-Dawley, rat, po, 3 mg/kg
Rattus norvegicus [6] = assay: Cognitive enhancing effect in Wistar rat assessed as reversal of scopolamine-induced amnesic deficit at 10 to 30 mg/kg, ip by passive avoidance test
[7] = Oral bioavailability in Gottingen minipig at 1 mg/kg; type: ADME, organism-based, Sus scrofa; conditions: pig, in vivo; method in brief: as §2
[8] = Volume of distribution at steady state in Swiss Beagle dog at 0.25 mg/kg, iv and 0.5 mg/kg, po; type: ADME, organism-based, Canis lupus familiaris; conditions: in vivo, read-out: Vdss; method in brief: as §2
Cynomolgus monkey = assay: Hepatic blood flow in cynomolgus monkey at 0.25 mg/kg, iv and 1 mg/kg, po; type: ADME, organism-based, Macaca fascicularis, Liver; conditions: in vivo; method in brief: as §1
[9] = Half life in Swiss Beagle dog at 0.5 mg/kg, po; type: ADME, organism-based, Canis lupus familiaris; design: dose 0.5 mg/kg, route oral; conditions: in vivo
[10] = Clearance in rat at 3 mg/kg, po; type: ADME, organism-based; design: dose 3 mg/kg, route oral; conditions: in vivo
Method in brief: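 Rats dosed orally at 3 mg/kg; blood sampled via the hepatic portal vein and heart. Estimated clearance derived from in vivo hepatic extraction, taking rat liver blood flow as 85 (mL/min)/kg.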

[11] = Tmax in cynomolgus monkey at 1 mg/kg, po; type: ADME, organism-based, Macaca fascicularis; design: dose 1 mg/kg, route oral; conditions: in vivo; method in brief: as §2
[12] = Tmax in Gottingen minipig at 1 mg/kg, po; type: ADME, organism-based, Sus scrofa; design: dose 1 mg/kg, route oral; conditions: pig, in vivo; method in brief: as §2
Hepatocyte = assay: Intrinsic clearance in cryopreserved human hepatocytes assessed per gram of tissue; type: ADME, cell-based, Liver
Method in brief: (§3)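 Cryopreserved hepatocytes at 70 000 cells/mL; intrinsic clearance expressed per gram of liver; single determination (human also n = 3).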

Rattus norvegicus [13] = assay: Cognitive enhancing effect in Lister Hooded rat assessed as reversal of 24 hrs delay-induced cognitive deficit at 1 mg/kg, ip by novel object recognition test
Glutamate receptor 2 = Glutamate receptor 2 (Homo sapiens, UniProt P42262); assay: Allosteric modulation of human recombinant GluA2 receptor flip isoform expressed in HEK293 cells at 10 uM by whole cell patch-clamp electrophysiology; type: cell-based
Sequence of Glutamate receptor 2 (P42262 whole entry, canonical isoform): as the sequence (P19491 whole entry, canonical isoform) above, with T191M, A291T, G764R, P852A counted along it
Method in brief: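 Perforated-patch (amphotericin B) voltage clamp of HEK293 cells stably expressing human GluA2 flip (unedited) homotetramers, held at -60 mV. Extracellular solution in mM: 140 NaCl, 2 KCl, 1 MgCl2, 2 CaCl2, 12 HEPES, 10 D-glucose, pH 7.35. Currents evoked by 1 mM glutamate; compound at 100 nM or 10 μM. Read-out is percent increase in charge transfer (area under curve).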

[14] = Half life in Sprague-Dawley rat at 2.5 mg/kg, iv; type: ADME, organism-based; design: dose 2.5 mg/kg, route intravenous; conditions: in vivo; method in brief: as §1
[15] = Half life in Swiss Beagle dog at 0.25 mg/kg, iv; type: ADME, organism-based, Canis lupus familiaris; design: dose 0.25 mg/kg, route intravenous; conditions: in vivo; method in brief: as §1
[16] = Half life in Gottingen minipig at 1 mg/kg, po; type: ADME, organism-based, Sus scrofa; design: dose 1 mg/kg, route oral; conditions: pig, in vivo
[17] = Cmax in Sprague-Dawley rat at 3 mg/kg, po; type: ADME, organism-based; design: dose 3 mg/kg, route oral; conditions: in vivo
[18] = Intrinsic clearance in cryopreserved dog hepatocytes assessed per gram of tissue; type: ADME, cell-based, Canis lupus familiaris, Liver, Hepatocyte; method in brief: as §3
Rattus norvegicus [19] = assay: Neurotoxicity in Lister Hooded rat assessed proconvulsant effect at 30 mg/kg, ip by MEST test; type: toxicity, organism-based; design: dose 30 mg/kg, route intraperitoneal; conditions: in vivo
Method in brief: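 Male Lister Hooded rats pretreated with compound, saline vehicle or picrotoxin 30 min before corneal electroshock (CC50 about 60–70 mA, 0.1 ms); tonic and tonic-clonic seizure threshold scored; brain concentrations taken from satellite rats sampled right after testing.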

[20] = Half life in cynomolgus monkey at 1 mg/kg, po; type: ADME, organism-based, Macaca fascicularis; design: dose 1 mg/kg, route oral; conditions: in vivo
[21] = Half life in cynomolgus monkey at 0.25 mg/kg, iv; type: ADME, organism-based, Macaca fascicularis; design: dose 0.25 mg/kg, route intravenous; conditions: in vivo; method in brief: as §1
Brain [22] = assay: Drug level in Lister Hooded rat assessed per gram of tissue at 0.3 mg/kg, ip; type: ADME, organism-based; design: dose 0.3 mg/kg, route intraperitoneal; conditions: in vivo
Method in brief: (§4)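 Male Lister Hooded rats (n = 9-12/group) tested for reversal of a 24 h delay-induced deficit in novel object recognition. Significant doses flagged. Brain concentrations measured in the study animals at the end of the test.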

Sus scrofa = assay: Hepatic blood flow in Gottingen minipig at 0.5 mg/kg, iv and 1 mg/kg, po; type: ADME, organism-based, Liver; conditions: pig, in vivo; method in brief: as §1
Cytochrome P450 2D6 = Cytochrome P450 2D6 (Homo sapiens, UniProt P10635); assay: Inhibition of human CYP2D6 by fluorescence assay; type: ADME
Sequence of Cytochrome P450 2D6 (P10635 whole entry): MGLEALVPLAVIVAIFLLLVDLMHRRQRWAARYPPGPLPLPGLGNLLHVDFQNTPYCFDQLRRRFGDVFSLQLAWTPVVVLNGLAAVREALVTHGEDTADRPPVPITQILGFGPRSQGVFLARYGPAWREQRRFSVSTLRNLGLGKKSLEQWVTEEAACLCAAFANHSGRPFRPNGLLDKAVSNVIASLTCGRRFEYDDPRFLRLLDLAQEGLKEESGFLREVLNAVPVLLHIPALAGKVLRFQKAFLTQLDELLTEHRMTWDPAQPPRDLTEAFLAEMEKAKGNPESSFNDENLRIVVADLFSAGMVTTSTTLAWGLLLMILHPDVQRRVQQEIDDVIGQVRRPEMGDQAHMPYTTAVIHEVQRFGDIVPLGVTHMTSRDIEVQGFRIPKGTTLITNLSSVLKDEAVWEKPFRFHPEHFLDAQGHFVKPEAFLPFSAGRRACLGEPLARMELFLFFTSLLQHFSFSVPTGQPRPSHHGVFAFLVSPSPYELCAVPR
Method in brief: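 Recombinant human CYP bactosomes (0.1 mg/mL) in 50 mM potassium phosphate pH 7.4, preincubated 10 min at 37 °C with test compound (0.1-10 μM, 7 concentrations) and fluorogenic substrate. Substrates: ethoxyresorufin 0.5 μM (1A2), FCA 50 μM (2C9), BMC 10 μM (2C19), MMC 10 μM (2D6), DEF 1 μM or 7-BQ 25 μM (3A4). Reaction started with NADPH regenerating system; metabolite formation read over 10 min. IC50 from percent of control rate; miconazole control; triplicate.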

Brain [23] = assay: Drug level in Lister Hooded rat assessed per gram of tissue at 3 mg/kg, ip; type: ADME, organism-based; design: dose 3 mg/kg, route intraperitoneal; conditions: in vivo; method in brief: as §4
[24] = Clearance in Gottingen minipig at 0.5 mg/kg, iv and 1 mg/kg, po; type: ADME, organism-based, Sus scrofa; conditions: pig, in vivo; method in brief: as §1
[25] = Cmax in Gottingen minipig at 1 mg/kg, po; type: ADME, organism-based, Sus scrofa; design: dose 1 mg/kg, route oral; conditions: pig, in vivo
[26] = Cmax in rat at 3 mg/kg, po; type: ADME, organism-based; design: dose 3 mg/kg, route oral; conditions: in vivo

## O=C(c1ccc(-n2nc(C(F)(F)F)c3c2CCCC3)cc1)N1CCCC1
[1]
  half-life: 1.6 h
[2]
  bioavailability: 2%
[3]
  CL: > 50 mL/min/g
[4]
  inhibition (INH): Not Active
[5]
  Activity: 37%
In vivo
  bioavailability: 54%
Rattus norvegicus [6]
  Activity: Active
[7]
  bioavailability: 13%
[8]
  Vd: 3.4 L/kg
Cynomolgus monkey
  QH: 86%
[9]
  half-life: 0.9 h
[10]
  CL/F: 12 mL/min/kg
[11]
  Tmax: 1 h
[12]
  Tmax: 0.5 h
Hepatocyte
  CL: 1.2 mL/min/g
Rattus norvegicus [13]
  Activity: Active
Glutamate receptor 2
  Activity: 600%
[14]
  half-life: 1.4 h
[15]
  half-life: 1.3 h
[16]
  half-life: 4.5 h
[17]
  Cmax: 245 ng/mL
[18]
  CL: 2.6 mL/min/g
Rattus norvegicus [19]
  Activity: Non-toxic
[20]
  half-life: 1.4 h
[21]
  half-life: 0.5 h
Brain [22]
  Drug uptake: 19 ng/g
Sus scrofa
  QH: 77%
Cytochrome P450 2D6
  IC50: 6 µM
Brain [23]
  Drug uptake: 542 ng/g
[24]
  clearance: 23 mL/min/kg
[25]
  Cmax: 29 ng/mL
[26]
  Cmax: 228 ng/mL
